The values below come from ChEMBL document CHEMBL3244428, “Synthesis and antifungal properties of certain 7-alkylaminopyrazolo[1,5-a]pyrimidines” (J Med Chem, 1977).

In data set [1] the test system is Trichophyton mentagrophytes. Kind of data set: Fungistatic activity against Trichophyton mentagrophytes clinical isolate after 48 hrs by broth dilution method. It counts as functional. The essentials: (§1)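 Broth dilution in chemically defined medium, with serial dilutions spanning 0.32 to 0.005 µmol/ml. Dermatophyte plates were read after 48 h at 30 °C.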
On the technique in general: In broth dilution the organism is exposed to a series of concentrations in liquid medium.

For data set [2], the system named is Trichophyton mentagrophytes. Kind of data set: Fungicidal activity against Trichophyton mentagrophytes clinical isolate after 48 hrs by broth dilution method. The format is functional. The method, boiled down:
as §1

For data set [3], the system named is Cavia porcellus. Kind of data set: Toxicity in guinea pig skin assessed as erythema administered topically bid measured on day 6. The format is organism-based. Particulars: in vivo, topical_or_ocular. The essentials: (§2)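 Intact or abraded skin of uninfected guinea pigs was treated topically with 1.0% w/v compound. The vehicle was either a solution of propylene glycol (20%), 70% sorbitol (3%) and ethanol (78%) or a petrolatum ointment. Skin was scored for erythema and scaling up to day 6, against vehicle-treated controls.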

Data set [4] concerns Cavia porcellus. Kind of data set: Toxicity in guinea pig skin assessed as scaling administered topically bid measured on day 6. The format is organism-based. As to conditions: in vivo, topical_or_ocular. The essentials:
as §2

Data set [5] has as its system Trichophyton mentagrophytes. Kind of data set: Antifungal activity against Trichophyton mentagrophytes infected in guinea pig assessed as cure rate of dermal infection at nonirritating dose administered topically bid started on day 3 post infection continued for 8 days measured every other day through day 14 relative to vehicle-treated control. It counts as functional, organism-based. The method, boiled down:
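Guinea pig T. mentagrophytes skin infection model, treated topically. Compounds were given at non-irritating concentrations, either as a w/v solution in propylene glycol (20%), 70% sorbitol (3%) and ethanol (78%) or in a petrolatum ointment. Treated animals were compared with infected, vehicle-only controls.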

The subject of data set [6] is Cavia porcellus. Put plainly: Toxicity in guinea pig assessed as skin irritation administered topically bid measured on day 6. As to conditions: in vivo, topical_or_ocular. The format is organism-based. The essentials: as §2
Setting [7] is: Trichophyton mentagrophytes, 48 h, read-out: MIC.

≈ marks a conversion by molar mass, not a printed value. Calls of active or inactive are those of the source.

In the case of `Cc1cc(NCc2ccc(Cl)cc2Cl)n2nccc2n1`, the minimal inhibitory concentration (MIC) in data set [1] (setting [7]) is 40 µM (≈ 12.3 µg/mL). In data set [2], this molecule yielded an MLC greater than 320 µM.
For `CCCCCCCCNc1ccnc2ccnn12.Cl`, the minimum inhibitory concentration (MIC) in data set [1] (setting [7]) is 10 µM. In addition, in data set [2], the MLC is 80 µM. Further, the Activity entry in the data set on Cavia porcellus [3] and in the data set on Cavia porcellus [4] was “Toxic” throughout. Moreover, the outcome in data set [5] was inactive.
Regarding `CCCCCCCCNc1c(C)c(Cl)nc2ccnn12`, the minimal inhibitory concentration (MIC) in data set [1] (setting [7]) is greater than 320 µM. Further, the MLC in data set [2] was greater than 320 µM.
Consider `CCCCCCCNc1cc(C)nc2ccnn12`, for which, in data set [1] (setting [7]), the MIC came out at 40 µM (≈ 9.85 µg/mL). In data set [2], this molecule had an MLC of 320 µM (≈ 78.8 µg/mL).
For `CCN(CC)c1cc(C)nc2ccnn12`, in data set [1] (setting [7]), the minimal inhibitory concentration (MIC) was greater than 320 µM. This molecule gave an MLC in data set [2] greater than 320 µM.
On to `Cc1cc(N2CCCCC2)n2nccc2n1`, for which, in data set [1] (setting [7]), the minimal inhibitory concentration (MIC) is greater than 320 µM. For the same molecule, in data set [2], the MLC is greater than 320 µM.
`CCCCCCCCNc1cc(C)nc2ccnn12` [listing 1 of 2 here]: in data set [5], the result was inactive.
As to `CCCCCCCCNc1c(C)c(C)nc2ccnn12`, the minimum inhibitory concentration (MIC) in data set [1] (setting [7]) is 10 µM (≈ 2.74 µg/mL). This molecule also gave an MLC in data set [2] greater than 320 µM.
Regarding `CCCCCCCCSc1cc(C)nc2ccnn12`, the minimum inhibitory concentration (MIC) in data set [1] (setting [7]) was determined as 20 µM (≈ 5.55 µg/mL). Moreover, the MLC in data set [2] was determined as 160 µM (≈ 44.4 µg/mL). For the same molecule, the Activity result with Cavia porcellus [6] was “Toxic”.
As for `CCCCCCCCCCNc1cc(Cl)nc2ccnn12`, in data set [1] (setting [7]), the MIC is greater than 320 µM. For the same molecule, in data set [2], the MLC was greater than 320 µM.
Regarding `CCCCCCNc1cc(C)nc2ccnn12`, the MIC in data set [1] (setting [7]) was 40 µM (≈ 9.29 µg/mL). This molecule came in with an MLC in data set [2] of 320 µM (≈ 74.3 µg/mL).
On to `CCCCCCCCNc1cc(C(=O)OCC)nc2ccnn12`, for which the minimum inhibitory concentration (MIC) in data set [1] (setting [7]) was 320 µM (≈ 102 µg/mL). In addition, in data set [2], the MLC was greater than 320 µM.
Consider `CCCCCCCCNc1cc(C)nc2ccnn12` [listing 2 of 2 here], for which, in data set [1] (setting [7]), the MIC was determined as 20 µM (≈ 5.21 µg/mL). Besides, the MLC in data set [2] was determined as 160 µM (≈ 41.7 µg/mL). Moreover, the Activity entry with Cavia porcellus [3] and in the data set on Cavia porcellus [4] was “Toxic” in each case.
`CCCCCCCCNc1cc(C)nc2ccnn12.Cl`: the minimal inhibitory concentration (MIC) in data set [1] is 20 µM. Besides, the MLC in data set [2] is 160 µM. Besides, the Activity result in the data set on Cavia porcellus [3] and in the data set with Cavia porcellus [4] was “Toxic” in each case.
Consider `Cc1cc(NCCCN2CCOCC2)n2nccc2n1.Cl`, for which the MIC in data set [1] (setting [7]) was greater than 320 µM. The MLC in data set [2] worked out at 320 µM.
Regarding `CCCCCCCCNc1cc(C)nc2c(C(=O)OCC)cnn12`, the minimum inhibitory concentration (MIC) in data set [1] (setting [7]) amounted to 320 µM (≈ 106 µg/mL). Also, in data set [2], the MLC was greater than 320 µM.
Take `CCCCCCCC/C=C/CCCCCCCCNc1cc(C)nc2c(Br)cnn12`: the MIC in data set [1] (setting [7]) amounted to 10 µM (≈ 4.78 µg/mL). For the same molecule, in data set [2], the MLC amounted to 20 µM (≈ 9.55 µg/mL). The outcome in data set [5] was Active.
Turning to `CCCCCCCCNc1cc(C(C)C)nc2ccnn12`, the MIC in data set [1] (setting [7]) was 20 µM (≈ 5.77 µg/mL). The molecule also registered an MLC in data set [2] greater than 320 µM.
Consider `CCCCCCCC/C=C/CCCCCCCCNc1cc(C)nc2ccnn12`, for which, in data set [1] (setting [7]), the MIC was found to be 5 µM (≈ 1.99 µg/mL). In data set [2], this molecule registered an MLC of 10 µM (≈ 3.99 µg/mL). The Activity entry with Cavia porcellus [3] and in the data set with Cavia porcellus [4] was “Toxic” throughout. Also, the outcome in data set [5] was inactive.
In the case of `Cc1cc(NCC(=O)O)n2nccc2n1`, in data set [1] (setting [7]), the MIC was greater than 320 µM. In data set [2], this molecule gave an MLC greater than 320 µM.
For the molecule `CCCNc1cc(C)nc2c(Br)cnn12`, the minimal inhibitory concentration (MIC) in data set [1] (setting [7]) worked out at 80 µM (≈ 21.5 µg/mL). Moreover, the MLC in data set [2] was 320 µM (≈ 86.1 µg/mL).
For the molecule `CCCCCCCCCCNc1cc(C)nc2ccnn12`, the minimal inhibitory concentration (MIC) in data set [1] (setting [7]) is 40 µM (≈ 11.5 µg/mL). The MLC in data set [2] was greater than 320 µM.
Consider `CCCCCCCCNc1cc(Cl)nc2ccnn12`, for which the MIC in data set [1] (setting [7]) is 20 µM (≈ 5.62 µg/mL). The same molecule registered an MLC in data set [2] of 320 µM (≈ 89.9 µg/mL).

A word on the MIC: it is the smallest concentration in the dilution series that meets the test's criterion for growth inhibition.
